The text below walks through data of ChEMBL document CHEMBL5108077, “Discovery of N-β-l-Fucosyl Amides as High-Affinity Ligands for the Pseudomonas aeruginosa Lectin LecB” (J Med Chem, 2022).

Assay [1] concerns Pseudomonas aeruginosa. Description: Binding affinity to Pseudomonas aeruginosa PA-IIL assessed as change in enthalpy by isothermal titration calorimetry. The essentials: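 Recombinant PAO1 LecB expressed in E. coli BL21(DE3), in TBS/Ca²⁺ pH 7.4. Ligand (500–1500 μM) titrated into 100 μM LecB at 25 °C with stirring: 19–39 injections, 240 s apart. First injection discarded. One-site binding model fit. Means from three independent titrations.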

The test system of assay [2] is Pseudomonas aeruginosa. Description: Binding affinity to Pseudomonas aeruginosa PA-IIL assessed as change in entropy by isothermal titration calorimetry. In general terms: In ITC the heat of successive injections is recorded.

For the compound `C[C@@H]1O[C@H](O)[C@@H](O)[C@H](O)[C@@H]1O`, the deltaH in the assay on Pseudomonas aeruginosa [1] is -7.46 kcal/mol. For the same compound, the TdeltaS in the assay with Pseudomonas aeruginosa [2] stood at 0.0717 kcal/mol.
